Measured values taken from ChEMBL document CHEMBL5705898 (Proc Natl Acad Sci U S A, 2014).
pIC50: −log10 of the molar value. Converted amounts (≈) assume the structure as drawn.

Assays:
[1] = Inhibition of SETD7 D256A mutant (unknown origin) using biotinylated H3 (1-25) peptide as substrate incubated for 1 hrs in presence of 3H-SAM by radioactivity based assay; parameters: species or system Homo sapiens
In short: (§1)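 Scintillation proximity assay on recombinant E. coli-expressed human SETD7(1–366) mutant forms. Read-out was incorporation of the ³H-methyl group from ³H-SAM into histone H3(1–25) peptide, with 2 µM SAM, 2 µM H3(1–25) and 2 nM enzyme. IC50 is given as the mean ± SD of triplicate runs.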

[2] = Inhibition of SETD7 V274E mutant (unknown origin) using biotinylated H3 (1-25) peptide as substrate incubated for 1 hrs in presence of 3H-SAM by radioactivity based assay; parameters: species or system Homo sapiens; in short: as §1
[3] = Aqueous solubility of compound; assay type: physicochemical; details: buffer
[4] = Stability of compound in cell media by MS-LC analysis; assay type: physicochemical
[5] = target: Adenosine receptor A3 (Homo sapiens) (UniProt P0DMS8); experiment: Inhibition of human A3 receptor at 10 uM relative to control
[6] = target: Type-1 angiotensin II receptor (Homo sapiens) (UniProt P30556); experiment: Inhibition of human AT1 receptor at 10 uM relative to control
[7] = target: Cannabinoid receptor 1 (Homo sapiens) (UniProt P21554); experiment: Inhibition of human CB1 receptor at 10 uM relative to control
[8] = target: Cholecystokinin receptor type A (Homo sapiens) (UniProt P32238); experiment: Inhibition of human CCK1 receptor at 10 uM relative to control
Sequence of Cholecystokinin receptor type A (Homo sapiens) (P32238 whole entry): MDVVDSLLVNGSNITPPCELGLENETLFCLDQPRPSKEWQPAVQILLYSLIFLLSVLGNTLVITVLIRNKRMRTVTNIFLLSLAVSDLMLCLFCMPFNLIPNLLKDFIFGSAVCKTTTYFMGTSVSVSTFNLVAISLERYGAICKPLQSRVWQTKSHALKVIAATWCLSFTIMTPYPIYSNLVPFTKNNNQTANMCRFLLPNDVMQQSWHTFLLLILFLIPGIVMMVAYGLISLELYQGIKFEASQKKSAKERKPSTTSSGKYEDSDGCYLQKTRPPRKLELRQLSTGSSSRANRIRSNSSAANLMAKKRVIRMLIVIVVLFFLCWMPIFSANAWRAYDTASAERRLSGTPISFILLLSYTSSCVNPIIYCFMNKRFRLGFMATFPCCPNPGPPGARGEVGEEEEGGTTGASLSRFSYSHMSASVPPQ

[9] = target: D(1A) dopamine receptor (Homo sapiens) (UniProt P21728); experiment: Inhibition of human D1 receptor at 10 uM relative to control
[10] = target: D(3) dopamine receptor (Homo sapiens) (UniProt P35462); experiment: Inhibition of human D3 receptor at 10 uM relative to control
Sequence of D(3) dopamine receptor (Homo sapiens) (P35462 whole entry): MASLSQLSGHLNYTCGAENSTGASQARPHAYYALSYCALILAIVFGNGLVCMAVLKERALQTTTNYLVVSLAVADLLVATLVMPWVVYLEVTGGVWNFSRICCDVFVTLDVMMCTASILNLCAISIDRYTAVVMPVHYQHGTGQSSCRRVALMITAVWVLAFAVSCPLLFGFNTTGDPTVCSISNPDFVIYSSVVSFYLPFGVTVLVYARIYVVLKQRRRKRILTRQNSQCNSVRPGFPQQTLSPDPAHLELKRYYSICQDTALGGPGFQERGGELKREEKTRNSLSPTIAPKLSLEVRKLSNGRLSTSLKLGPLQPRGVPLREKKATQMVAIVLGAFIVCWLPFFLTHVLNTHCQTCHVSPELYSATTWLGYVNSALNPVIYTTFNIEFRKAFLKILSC

[11] = target: GABA-A receptor; alpha-1/beta-2/gamma-2 (Homo sapiens) (UniProt P14867+P47870+P18507); experiment: Inhibition of human GABA alpha1/beta2/gamma2 at 10 uM relative to control; assay type: protein-complex assay
[12] = target: Gamma-aminobutyric acid receptor subunit beta-1 (Homo sapiens) (UniProt P18505); experiment: Inhibition of human GABA beta 1b at 10 uM relative to control
[13] = target: Glutamate [NMDA] receptor (Homo sapiens) (UniProt Q05586+Q12879+Q13224+O15399+O60391+Q14957+Q8TCU5); experiment: Inhibition of NMDA receptor (unknown origin) at 10 uM relative to control; assay type: protein-complex assay
Homo sapiens [14] = species: Homo sapiens; experiment: Inhibition of strychnine-insensitive glycine receptor (unknown origin) at 10 uM relative to control
Homo sapiens [15] = species: Homo sapiens; experiment: Inhibition of human TNF-alpha at 10 uM relative to control
[16] = target: Histamine H2 receptor (Homo sapiens) (UniProt P25021); experiment: Inhibition of human H2 receptor at 10 uM relative to control
[17] = target: Histamine H3 receptor (Homo sapiens) (UniProt Q9Y5N1); experiment: Inhibition of human H3 receptor at 10 uM relative to control
Sequence of Histamine H3 receptor (Homo sapiens) (Q9Y5N1 whole entry): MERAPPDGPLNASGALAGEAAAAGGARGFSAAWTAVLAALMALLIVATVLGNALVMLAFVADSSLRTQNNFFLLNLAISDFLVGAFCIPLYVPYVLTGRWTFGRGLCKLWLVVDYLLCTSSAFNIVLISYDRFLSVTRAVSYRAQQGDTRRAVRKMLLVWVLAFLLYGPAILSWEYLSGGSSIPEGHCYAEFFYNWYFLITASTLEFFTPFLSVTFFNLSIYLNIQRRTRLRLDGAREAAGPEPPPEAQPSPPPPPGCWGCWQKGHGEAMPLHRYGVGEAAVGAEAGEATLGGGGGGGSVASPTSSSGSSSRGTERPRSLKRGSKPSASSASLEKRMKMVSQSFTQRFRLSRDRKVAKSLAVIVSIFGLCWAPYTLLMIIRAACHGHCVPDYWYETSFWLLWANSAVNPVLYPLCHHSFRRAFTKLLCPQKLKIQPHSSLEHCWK

[18] = target: Muscarinic acetylcholine receptor M2 (Homo sapiens) (UniProt P08172); experiment: Inhibition of human M2 receptor at 10 uM relative to control
[19] = target: Muscarinic acetylcholine receptor M3 (Homo sapiens) (UniProt P20309); experiment: Inhibition of human M3 receptor at 10 uM relative to control
Sequence of Muscarinic acetylcholine receptor M3 (Homo sapiens) (P20309 whole entry, looked up): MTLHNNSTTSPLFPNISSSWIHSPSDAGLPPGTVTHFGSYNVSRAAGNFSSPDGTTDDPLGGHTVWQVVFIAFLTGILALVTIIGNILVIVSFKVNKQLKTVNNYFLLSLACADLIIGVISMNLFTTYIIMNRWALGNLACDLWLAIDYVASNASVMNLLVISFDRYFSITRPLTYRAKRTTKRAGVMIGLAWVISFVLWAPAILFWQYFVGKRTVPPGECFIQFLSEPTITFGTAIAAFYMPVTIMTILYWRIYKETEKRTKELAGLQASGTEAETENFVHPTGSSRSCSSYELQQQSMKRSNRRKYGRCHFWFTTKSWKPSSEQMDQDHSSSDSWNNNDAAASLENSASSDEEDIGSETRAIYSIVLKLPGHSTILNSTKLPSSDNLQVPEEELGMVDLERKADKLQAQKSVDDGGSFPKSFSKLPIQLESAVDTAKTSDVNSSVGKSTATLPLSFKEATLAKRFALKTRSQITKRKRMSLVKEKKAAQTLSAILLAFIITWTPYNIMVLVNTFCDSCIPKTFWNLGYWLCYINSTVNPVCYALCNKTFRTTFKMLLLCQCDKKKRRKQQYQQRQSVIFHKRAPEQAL

[20] = target: Kappa-type opioid receptor (Homo sapiens, UniProt P41145); experiment: Inhibition of human kappa opioid receptor at 10 uM relative to control
Homo sapiens [21] = species: Homo sapiens; experiment: Inhibition of human NOP(ORL1) at 10 uM relative to control
[22] = target: Peroxisome proliferator-activated receptor gamma (Homo sapiens) (UniProt P37231); experiment: Inhibition of human PPARgamma at 10 uM relative to control
[23] = target: Prostaglandin E2 receptor EP2 subtype (Homo sapiens) (UniProt P43116); experiment: Inhibition of human EP2 receptor at 10 uM relative to control
Sequence of Prostaglandin E2 receptor EP2 subtype (Homo sapiens) (P43116 whole entry): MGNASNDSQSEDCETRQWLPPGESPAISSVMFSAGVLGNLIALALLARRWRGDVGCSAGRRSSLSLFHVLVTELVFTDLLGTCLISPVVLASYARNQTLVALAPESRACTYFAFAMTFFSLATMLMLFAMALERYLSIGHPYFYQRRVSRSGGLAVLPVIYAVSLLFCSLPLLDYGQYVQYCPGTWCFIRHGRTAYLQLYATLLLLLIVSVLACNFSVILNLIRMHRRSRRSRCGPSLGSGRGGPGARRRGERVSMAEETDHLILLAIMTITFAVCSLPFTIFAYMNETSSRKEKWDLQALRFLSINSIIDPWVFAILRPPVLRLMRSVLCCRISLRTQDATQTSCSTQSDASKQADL

[24] = target: 5-hydroxytryptamine receptor 1A (Homo sapiens) (UniProt P08908); experiment: Inhibition of human 5-HT1A receptor at 10 uM relative to control
Sequence of 5-hydroxytryptamine receptor 1A (Homo sapiens) (P08908 whole entry): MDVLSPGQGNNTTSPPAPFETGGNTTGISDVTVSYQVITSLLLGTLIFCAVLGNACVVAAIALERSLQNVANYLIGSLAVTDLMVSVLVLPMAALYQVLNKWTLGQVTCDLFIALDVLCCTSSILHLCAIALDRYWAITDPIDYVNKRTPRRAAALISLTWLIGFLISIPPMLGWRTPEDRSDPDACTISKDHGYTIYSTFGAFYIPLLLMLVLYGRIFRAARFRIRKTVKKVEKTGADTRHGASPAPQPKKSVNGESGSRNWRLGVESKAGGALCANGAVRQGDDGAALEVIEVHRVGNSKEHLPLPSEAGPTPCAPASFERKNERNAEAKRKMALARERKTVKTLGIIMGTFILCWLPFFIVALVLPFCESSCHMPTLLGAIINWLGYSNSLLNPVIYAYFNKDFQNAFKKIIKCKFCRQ

[25] = target: Androgen receptor (Homo sapiens) (UniProt P10275); experiment: Inhibition of human AR at 10 uM relative to control
Sequence of Androgen receptor (Homo sapiens) (P10275 whole entry): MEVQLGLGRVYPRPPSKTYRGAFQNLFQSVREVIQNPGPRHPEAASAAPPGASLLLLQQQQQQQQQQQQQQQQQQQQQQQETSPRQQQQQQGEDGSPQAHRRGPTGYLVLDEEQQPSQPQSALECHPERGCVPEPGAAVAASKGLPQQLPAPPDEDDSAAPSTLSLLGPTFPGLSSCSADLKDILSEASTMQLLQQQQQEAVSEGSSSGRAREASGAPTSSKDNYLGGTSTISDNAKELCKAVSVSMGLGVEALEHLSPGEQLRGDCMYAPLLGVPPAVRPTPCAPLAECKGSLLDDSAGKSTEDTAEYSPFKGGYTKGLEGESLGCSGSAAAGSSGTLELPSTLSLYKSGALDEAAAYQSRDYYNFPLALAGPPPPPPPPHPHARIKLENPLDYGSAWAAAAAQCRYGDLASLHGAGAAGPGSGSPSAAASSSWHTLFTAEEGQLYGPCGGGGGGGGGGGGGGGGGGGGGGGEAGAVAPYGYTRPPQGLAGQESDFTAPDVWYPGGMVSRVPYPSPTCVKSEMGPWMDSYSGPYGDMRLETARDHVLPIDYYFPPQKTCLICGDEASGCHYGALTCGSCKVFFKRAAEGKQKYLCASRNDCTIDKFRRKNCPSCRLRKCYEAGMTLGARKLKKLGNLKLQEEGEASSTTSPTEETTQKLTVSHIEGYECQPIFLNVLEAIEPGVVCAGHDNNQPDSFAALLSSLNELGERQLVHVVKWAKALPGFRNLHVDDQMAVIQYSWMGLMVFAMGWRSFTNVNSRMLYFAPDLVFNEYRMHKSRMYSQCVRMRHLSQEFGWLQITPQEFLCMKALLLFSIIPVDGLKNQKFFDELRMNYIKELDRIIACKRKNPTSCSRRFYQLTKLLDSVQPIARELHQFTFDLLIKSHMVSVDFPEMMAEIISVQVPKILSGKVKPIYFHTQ

Homo sapiens [26] = species: Homo sapiens; experiment: Inhibition of human TR at 10 uM relative to control
Homo sapiens [27] = species: Homo sapiens; experiment: Inhibition of human UT at 10 uM relative to control
[28] = target: Vasopressin V1a receptor (Homo sapiens) (UniProt P37288); experiment: Inhibition of human V1a at 10 uM relative to control
Sequence of Vasopressin V1a receptor (Homo sapiens) (P37288 whole entry, looked up): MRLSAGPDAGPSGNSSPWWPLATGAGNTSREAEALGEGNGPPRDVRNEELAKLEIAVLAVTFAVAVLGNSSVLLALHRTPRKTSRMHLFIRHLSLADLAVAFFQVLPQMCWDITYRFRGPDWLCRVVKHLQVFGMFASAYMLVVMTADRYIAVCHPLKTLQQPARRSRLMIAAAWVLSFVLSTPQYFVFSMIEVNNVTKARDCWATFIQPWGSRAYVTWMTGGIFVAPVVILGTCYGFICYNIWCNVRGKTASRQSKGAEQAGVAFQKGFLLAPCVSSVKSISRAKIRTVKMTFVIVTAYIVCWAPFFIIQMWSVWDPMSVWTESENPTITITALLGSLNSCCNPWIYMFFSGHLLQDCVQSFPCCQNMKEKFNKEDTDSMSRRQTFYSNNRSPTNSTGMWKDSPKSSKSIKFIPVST

[29] = target: Vasopressin V2 receptor (Homo sapiens) (UniProt P30518); experiment: Inhibition of human V2 receptor at 10 uM relative to control
Sequence of Vasopressin V2 receptor (Homo sapiens) (P30518 whole entry): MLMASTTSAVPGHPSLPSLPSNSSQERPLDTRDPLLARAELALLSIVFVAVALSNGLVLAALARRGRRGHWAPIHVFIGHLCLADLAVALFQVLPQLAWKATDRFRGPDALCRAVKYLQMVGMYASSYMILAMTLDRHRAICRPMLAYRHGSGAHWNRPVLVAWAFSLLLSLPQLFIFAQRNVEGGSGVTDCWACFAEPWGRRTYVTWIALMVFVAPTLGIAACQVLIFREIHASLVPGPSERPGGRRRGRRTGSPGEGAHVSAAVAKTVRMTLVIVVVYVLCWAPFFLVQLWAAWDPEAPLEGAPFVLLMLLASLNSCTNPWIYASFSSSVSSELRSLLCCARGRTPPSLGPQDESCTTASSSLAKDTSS

Homo sapiens [30] = species: Homo sapiens; experiment: Inhibition of Ca2+ channel L, dihydropyridine site (unknown origin) at 10 uM relative to control
[31] = target: Sodium-dependent noradrenaline transporter (Homo sapiens) (UniProt P23975); experiment: Inhibition of human norepinephrine transporter at 10 uM relative to control
[32] = target: Prostaglandin G/H synthase 1 (Homo sapiens) (UniProt P23219); experiment: Inhibition of human COX1 at 10 uM relative to control
Sequence of Prostaglandin G/H synthase 1 (Homo sapiens) (P23219 whole entry): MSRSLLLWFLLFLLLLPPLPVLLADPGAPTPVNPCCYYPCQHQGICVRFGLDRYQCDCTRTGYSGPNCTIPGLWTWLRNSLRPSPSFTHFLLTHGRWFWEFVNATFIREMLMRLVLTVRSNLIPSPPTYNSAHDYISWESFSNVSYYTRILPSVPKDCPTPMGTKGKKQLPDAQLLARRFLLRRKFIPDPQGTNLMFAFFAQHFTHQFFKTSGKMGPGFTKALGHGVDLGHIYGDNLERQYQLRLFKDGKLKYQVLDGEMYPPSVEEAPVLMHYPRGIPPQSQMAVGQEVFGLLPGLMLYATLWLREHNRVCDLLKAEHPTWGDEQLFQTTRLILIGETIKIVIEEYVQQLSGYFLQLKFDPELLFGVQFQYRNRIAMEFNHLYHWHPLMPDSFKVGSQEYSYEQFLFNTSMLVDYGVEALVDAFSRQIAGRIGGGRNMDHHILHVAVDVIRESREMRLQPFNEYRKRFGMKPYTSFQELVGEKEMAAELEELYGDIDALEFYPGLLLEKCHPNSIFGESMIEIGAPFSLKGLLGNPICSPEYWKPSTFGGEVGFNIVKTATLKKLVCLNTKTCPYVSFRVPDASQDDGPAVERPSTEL

[33] = target: 3',5'-cyclic-AMP phosphodiesterase 4D (Homo sapiens) (UniProt Q08499); experiment: Inhibition of human PDE4D2 at 10 uM relative to control
[34] = target: Angiotensin-converting enzyme 2 (Homo sapiens) (UniProt Q9BYF1); experiment: Inhibition of human ACE-2 at 10 uM relative to control
[35] = target: Beta-secretase 1 (Homo sapiens) (UniProt P56817); experiment: Inhibition of human BACE-1 at 10 uM relative to control
[36] = target: Neprilysin (Homo sapiens) (UniProt P08473); experiment: Inhibition of human neutral endopeptidase at 10 uM relative to control
[37] = target: Calcium/calmodulin-dependent protein kinase type II subunit alpha (Homo sapiens) (UniProt Q9UQM7); experiment: Inhibition of human CaMK2alpha at 10 uM relative to control
Homo sapiens [38] = species: Homo sapiens; experiment: Inhibition of human CDK2/CycA at 10 uM relative to control
[39] = target: Tyrosine-protein kinase Lyn (Homo sapiens) (UniProt P07948); experiment: Inhibition of human Lyn A kinase at 10 uM relative to control
[40] = target: Tyrosine-protein kinase ZAP-70 (Homo sapiens) (UniProt P43403); experiment: Inhibition of human ZAP70 kinase at 10 uM relative to control
[41] = target: Acetylcholinesterase (Homo sapiens) (UniProt P22303); experiment: Inhibition of human acetylcholinesterase at 10 uM relative to control
[42] = target: Catechol O-methyltransferase (Homo sapiens) (UniProt P21964); experiment: Inhibition of COMT (unknown origin) at 10 uM relative to control
Homo sapiens [43] = species: Homo sapiens; experiment: Inhibition of Na+/K+ ATPase (unknown origin) at 10 uM relative to control
[44] = Inhibition of Ca2+ channel L, diltiazem site (unknown origin); parameters: species or system Homo sapiens

With O=C([C@@H](Cc1cccc(C(F)(F)F)c1)NS(=O)(=O)c1cc(F)c2c(c1)CCNC2)N1CCCC1 the pIC50 [1] was 5.92, the pIC50 [2] was 4.97 and the solubility [3] was 285 µM (≈ 142 µg/mL). For the same compound, the Stability [4] was “Stable”, the inhibition [5] was 12% and the inhibition [6] was 15%. It also gave an inhibition [7] of 25%, an inhibition [8] of 8% and an inhibition [9] of 0%. It also gave an inhibition [10] of 43%, an inhibition [11] of -10% and an inhibition [12] of 5%. For the same compound, the inhibition [13] was -8%, the inhibition (Homo sapiens [14]) was -1% and the inhibition (Homo sapiens [15]) was -4%. It also gave an inhibition [16] of 0%, an inhibition [17] of -1% and an inhibition [18] of 3%. The inhibition [19] was 37%, the inhibition [20] was 55% and the inhibition (Homo sapiens [21]) was 11%. The inhibition [22] was 7%, the inhibition [23] was -1% and the inhibition [24] was 0%. The inhibition [25] was 1%, the inhibition (Homo sapiens [26]) was 5% and the inhibition (Homo sapiens [27]) was 38%. It also gave an inhibition [28] of 8%, an inhibition [29] of 11% and an inhibition (Homo sapiens [30]) of -10%. It also gave an inhibition [31] of 10%, an inhibition [32] of 4% and an inhibition [33] of 1%. The inhibition [34] was 4%, the inhibition [35] was 3% and the inhibition [36] was -6%. It also gave an inhibition [37] of 6%, an inhibition (Homo sapiens [38]) of -1% and an inhibition [39] of 14%. It also gave an inhibition [40] of 13%, an inhibition [41] of 0% and an inhibition [42] of -9%. For the same compound, the inhibition (Homo sapiens [43]) was 5% and the pIC50 [44] was 4.85.
